Data taken from ChEMBL document CHEMBL1156597, “Structure-activity relationship of kahalalide F synthetic analogues” (J Med Chem, 2008).

Experiments:
DU-145 = experiment: Cytotoxicity against human DU145 cells after 48 hrs by SRB assay; assay type: functional, cell-based; details: Homo sapiens, DU-145, 48 h; for CC50: read-out: LC50 (the source's name)
Summary of the method: (§1)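 Cells grown in RPMI 1640 with 10% FBS and penicillin/streptomycin at 37 °C and 5% CO₂, trypsinized, then seeded at 5 × 10³/well. After 18 h drug-free attachment, samples in DMSO/EtOH/PBS (0.5:0.5:99) were added for 48 h continuous exposure. Cells were fixed with cold TCA (1 h, 4 °C) and stained with SRB (10 min). Tris-solubilized stain read at 490 nm. Triplicate wells, mean ± SD; GI₅₀ derived.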

LNCaP = experiment: Cytotoxicity against human LNcaP cells after 48 hrs by SRB assay; assay type: functional; details: for CC50: read-out: LC50 (the source's name); summary of the method: as §1
[1] = Cytotoxicity against human IGROV cells after 48 hrs by SRB assay; assay type: functional; details: for CC50: read-out: LC50 (the source's name); summary of the method: as §1
[2] = Cytotoxicity against human IGROV-ET cells after 48 hrs by SRB assay; assay type: functional; details: for CC50: read-out: LC50 (the source's name); summary of the method: as §1
SK-BR-3 = experiment: Cytotoxicity against human SKBR3 cells after 48 hrs by SRB assay; assay type: functional; details: SK-BR-3, 48 h; for GI50: read-out: GI50; for CC50: read-out: LC50 (the source's name); summary of the method: as §1
SK-MEL-28 = experiment: Cytotoxicity against human SK-MEL-28 cells after 48 hrs by SRB assay; assay type: functional, cell-based; details: Homo sapiens, SK-MEL-28, 48 h; for CC50: read-out: LC50 (the source's name); summary of the method: as §1
A549 = experiment: Cytotoxicity against human A549 cells after 48 hrs by SRB assay; assay type: functional, cell-based; details: Homo sapiens, A549, 48 h; summary of the method: as §1
K562 = experiment: Cytotoxicity against human K562 cells after 48 hrs by SRB assay; assay type: functional; details: K562, 48 h; for CC50: read-out: LC50 (the source's name); summary of the method: as §1
PANC-1 = experiment: Cytotoxicity against human PANC1 cells after 48 hrs by SRB assay; assay type: functional; details: PANC-1, 48 h; for CC50: read-out: LC50 (the source's name); summary of the method: as §1
HT-29 = experiment: Cytotoxicity against human HT29 cells after 48 hrs by SRB assay; assay type: functional, cell-based; details: Homo sapiens, HT-29, 48 h; for CC50: read-out: LC50 (the source's name); summary of the method: as §1
LoVo [3] = experiment: Cytotoxicity against human LoVo cells after 48 hrs by SRB assay; assay type: functional; details: for CC50: read-out: LC50 (the source's name)
LoVo [4] = experiment: Cytotoxicity against human doxorubicin resistant LoVo cells after 48 hrs by SRB assay; assay type: functional; details: for CC50: read-out: LC50 (the source's name); summary of the method: as §1
HeLa = experiment: Cytotoxicity against human HeLa cells after 48 hrs by SRB assay; assay type: functional; details: for CC50: read-out: LC50 (the source's name); summary of the method: as §1
[5] = Cytotoxicity against human HeLa-APL cells after 48 hrs by SRB assay; assay type: functional; summary of the method: as §1

C/C=C1\NC(=O)[C@H](Cc2ccccc2)NC(=O)[C@@H](C(C)C)NC(=O)[C@@H]([C@H](C)CC)NC(=O)[C@H](NC(=O)[C@H](NC(=O)[C@H](CCCN)NC(=O)[C@H]2CCCN2C(=O)[C@H](NC(=O)[C@@H](NC(=O)[C@H](Cc2ccccc2)NC(=O)[C@H](NC(=O)CCCC(C)C)C(C)C)C(C)C)C(C)C)[C@H](C)CC)[C@H](C)OC(=O)[C@H](C(C)C)NC1=O
GI50 (DU-145): 166 nM | GI50 (DU-145; read-out: GI50): 191 nM | CC50 (DU-145): 321 nM | GI50 (LNCaP): 61.7 nM | TGI (LNCaP): 132 nM | CC50 (LNCaP): 777 nM | GI50 [1]: 103 nM | GI50 ([1]; read-out: GI50): 175 nM | CC50 [1]: 478 nM | GI50 [2]: 197 nM | GI50 ([2]; read-out: GI50): 245 nM | CC50 [2]: 518 nM | TGI (SK-BR-3): 351 nM | GI50 (SK-BR-3): 303 nM | CC50 (SK-BR-3): 352 nM | GI50 (SK-MEL-28): 146 nM | GI50 (SK-MEL-28; read-out: GI50): 152 nM | CC50 (SK-MEL-28): 158 nM | LC50 (A549): 1330 nM | TGI (A549): 71.4 nM | GI50 (A549; read-out: GI50): 69.4 nM | GI50 (K562): 23.2 nM | TGI (K562): 106 nM | CC50 (K562): 1150 nM | GI50 (PANC-1): 142 nM | TGI (PANC-1): 304 nM | CC50 (PANC-1): 1720 nM | CC50 (HT-29): 68.3 nM | GI50 (LoVo [3]): 332 nM | TGI (LoVo [3]): 296 nM | CC50 (LoVo [3]): 210 nM | GI50 (LoVo [4]): 380 nM | TGI (LoVo [4]): 456 nM | CC50 (LoVo [4]): 252 nM | GI50 (HeLa): 128 nM | TGI (HeLa): 137 nM | CC50 (HeLa): 352 nM | GI50 [5]: 145 nM | LC50 (concentration giving 50% net cell kill) [5]: 282 nM | TGI [5]: 142 nM

C/C=C1\NC(=O)[C@H](Cc2ccccc2)NC(=O)[C@@H](C(C)C)NC(=O)[C@@H]([C@H](C)CC)NC(=O)[C@H](NC(=O)[C@H](NC(=O)[C@H](CCCCN)NC(=O)[C@H]2CCCN2C(=O)[C@H](NC(=O)[C@@H](NC(=O)[C@@H](NC(=O)[C@H](NC(=O)CCCC(C)C)C(C)C)[C@@H](C)O)C(C)C)C(C)C)[C@H](C)CC)[C@H](C)OC(=O)[C@H](C(C)C)NC1=O
TGI (DU-145): 2440 nM | GI50 (DU-145; read-out: GI50): 1290 nM | CC50 (DU-145): 3170 nM | GI50 (LNCaP): 1330 nM | TGI (LNCaP): 1150 nM | CC50 (LNCaP): 985 nM | GI50 [1]: 568 nM | GI50 ([1]; read-out: GI50): 562 nM | CC50 [1]: 5720 nM | GI50 [2]: 619 nM | GI50 ([2]; read-out: GI50): 645 nM | CC50 [2]: 587 nM | TGI (SK-BR-3): 366 nM | GI50 (SK-BR-3): 385 nM | CC50 (SK-BR-3): 351 nM | TGI (SK-MEL-28): 1270 nM | GI50 (SK-MEL-28; read-out: GI50): 1470 nM | CC50 (SK-MEL-28): 1370 nM | LC50 (A549): 1340 nM | TGI (A549): 1390 nM | GI50 (A549; read-out: GI50): 1440 nM | GI50 (K562): 9350 nM | TGI (K562): 14700 nM | CC50 (K562): 4770 nM | GI50 (PANC-1): 5110 nM | TGI (PANC-1): 4550 nM | CC50 (PANC-1): 2210 nM | GI50 (HT-29): 521 nM | TGI (HT-29): 422 nM | CC50 (HT-29): 340 nM | GI50 (LoVo [3]): 426 nM | TGI (LoVo [3]): 379 nM | CC50 (LoVo [3]): 337 nM | GI50 (LoVo [4]): 301 nM | TGI (LoVo [4]): 280 nM | CC50 (LoVo [4]): 36.6 nM | GI50 (HeLa): 910 nM | TGI (HeLa): 776 nM | CC50 (HeLa): 883 nM | GI50 [5]: 512 nM | LC50 (concentration giving 50% net cell kill) [5]: 757 nM | TGI [5]: 664 nM

C/C=C1\NC(=O)[C@H](CCC2CCCCC2)NC(=O)[C@@H](C(C)C)NC(=O)[C@@H]([C@@H](C)CC)NC(=O)[C@H](NC(=O)[C@H](NC(=O)[C@H](CCCN)NC(=O)[C@H]2CCCN2C(=O)[C@H](NC(=O)[C@@H](NC(=O)[C@@H](NC(=O)[C@H](NC(=O)CCCC(C)C)C(C)C)[C@@H](C)O)C(C)C)C(C)C)[C@@H](C)CC)[C@@H](C)OC(=O)[C@H](C(C)C)NC1=O
GI50 (DU-145): 472 nM | GI50 (DU-145; read-out: GI50): 464 nM | CC50 (DU-145): 553 nM | GI50 (LNCaP): 384 nM | TGI (LNCaP): 625 nM | CC50 (LNCaP): 661 nM | GI50 [1]: 372 nM | GI50 ([1]; read-out: GI50): 276 nM | CC50 [1]: 378 nM | GI50 [2]: 312 nM | GI50 ([2]; read-out: GI50): 232 nM | CC50 [2]: 350 nM | TGI (SK-BR-3): 205 nM | GI50 (SK-BR-3): 165 nM | CC50 (SK-BR-3): 256 nM | TGI (SK-MEL-28): 1000 nM | GI50 (SK-MEL-28; read-out: GI50): 1020 nM | CC50 (SK-MEL-28): 983 nM | GI50 (A549): 857 nM | LC50 (A549): 959 nM | GI50 (A549; read-out: GI50): 756 nM | GI50 (K562): 1420 nM | TGI (K562): 1410 nM | CC50 (K562): 1390 nM | GI50 (PANC-1): 1120 nM | TGI (PANC-1): 1290 nM | CC50 (PANC-1): 1490 nM | GI50 (HT-29): 294 nM | TGI (HT-29): 352 nM | CC50 (HT-29): 359 nM | GI50 (LoVo [3]): 266 nM | TGI (LoVo [3]): 282 nM | CC50 (LoVo [3]): 298 nM | GI50 (LoVo [4]): 224 nM | TGI (LoVo [4]): 258 nM | CC50 (LoVo [4]): 296 nM | GI50 (HeLa): 304 nM | TGI (HeLa): 313 nM | CC50 (HeLa): 500 nM | GI50 [5]: 319 nM | LC50 (concentration giving 50% net cell kill) [5]: 617 nM | TGI [5]: 499 nM
